The values below come from ChEMBL document CHEMBL4028805, “Phenylthiazole Antibacterial Agents Targeting Cell Wall Synthesis Exhibit Potent Activity in Vitro and in Vivo against Vancomycin-Resistant Enterococci” (J Med Chem, 2017).

Converted amounts (≈) assume the structure as drawn. The source made the active and inactive calls. The rule behind the calls is not given here.

Data set [1] in a line: Induction of proton motive force collapse in Escherichia coli inverted membrane vesicle in presence of succinate/O2-driven PMF generation system by ACMA-based fluorescence assay. The format is functional, cell membranes. A digest of the protocol:
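E. coli inverted membrane vesicles (0.1 mg/mL membrane protein) with 2 μM ACMA and 0.5 mM ATP or succinate, in 10 mM HEPES-KOH, 5 mM MgSO4, 100 mM KCl, pH 7.5. Proton gradient followed by ACMA fluorescence (ex 410/em 480 nm). EC50 taken from dose-response curves. CCCP used as reference uncoupler.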

The test system of data set [2] is Enterococcus faecalis. Kind of data set: Synergistic antimicrobial activity against Enterococcus faecalis ATCC 51299 after 20 hrs in presence of linezolid by checkerboard assay. It counts as functional. A digest of the protocol:
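Checkerboard in TSB with a starting inoculum of 1×10^5 CFU/mL. Compound and antibiotic diluted from 2× or 4× MIC along perpendicular axes. Incubated 20 h at 37 °C. ΣFIC calculated: ≤0.5 synergy, >0.5 to <2 additive, 2–4 indifference, >4 antagonism.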

The test system of another data set is Enterococcus faecium. Kind of data set: Potentiation of vancomycin-induced antibacterial activity against Enterococcus faecium HM-968 assessed as fold reduction in vancomycin MIC preincubated for 30 mins followed by vancomycin addition measured after 18 to 21 hrs. The format is functional. A digest of the protocol: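 VRE suspensions at 5×10^5 CFU/mL preincubated with compound at ½ × MIC for 30 min at room temperature. […] Fold reduction calculated as vancomycin MIC alone over MIC in combination.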

The subject of data set [3] is Enterococcus faecalis. Kind of data set: Inhibition of UPPP-mediated peptidoglycan biosynthesis in Enterococcus faecalis NR-31975 assessed as accumulation of UDP-N-acetylmuramyl-pentapeptide at 10 times MIC after 30 mins by HPLC-MS analysis. Put shortly: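 Pellets boiled 30 min. UDP-N-acetylmuramyl-pentapeptide measured by HPLC-TOF MS on a phenyl column, 5–20% acetonitrile/0.1% formic acid gradient, positive ESI.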

Data set [4] concerns Klebsiella pneumoniae. Kind of data set: Antibacterial activity against Klebsiella pneumoniae BAA-1706 after 18 to 22 hrs in absence of colistin by broth microdilution method. The format is functional.
Another data set deals with Escherichia coli. Kind of data set: Antibacterial activity against tolC deficient Escherichia coli assessed as formation of spheroplasts at 25 ug/ml after 2 hrs in presence of sucrose by FM4-64/DAPI/SYTOX green staining-based deconvolution microscopic analysis. It counts as functional.
Data set [5] deals with Klebsiella pneumoniae. Kind of data set: Antibacterial activity against Klebsiella pneumoniae BAA-1706 after 18 to 22 hrs in presence of 1/4 times MIC colistin by broth microdilution method. It counts as functional. A digest of the protocol:
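Broth microdilution per CLSI guidelines. Gram-negatives grown in TSB. Each strain tested alone and again with colistin at ¼ × MIC to permeabilize the outer membrane. Plates incubated at 37 °C for 18–22 h. MIC read as the lowest concentration showing no visible growth.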

The nature of data set [6]: Inhibition of Escherichia coli UPPS using IPP and FPP as substrate preincubated for 30 mins followed by substrate addition measured after 20 mins by malachite green phosphate assay. Put shortly:
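Purified E. coli UPPS preincubated 30 min at room temperature with inhibitor (200 to 0.2 μM) in 100 mM HEPES, 50 mM NaCl, 0.5 mM MgCl2, 0.02% DDM, pH 7.5. Then 10 μM IPP and FPP added with 0.375 U/mL inorganic phosphatase. Phosphate read by malachite green at 620 nm. IC50 from dose-response curves.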

Another data set relates to Caenorhabditis elegans. Kind of data set: Toxicity in Caenorhabditis elegans AU37 assessed as worm survival at 20 ug/ml after 24 hrs by microscopic analysis. The conditions noted are these: caenorhabditis elegans, 24 h. A digest of the protocol:
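Adult C. elegans AU37, 15–20 per well, exposed in triplicate to 10 or 20 μg/mL, with sterile water as negative control. Viability checked by microscopy. Result reported as percent viable worms after 24 h exposure.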

In general, EC50 refers to the concentration giving half of the maximal effect. A word on the MIC: it is the least concentration at which growth counts as inhibited. By IC50 is commonly meant the concentration that inhibits the measured activity by half. Take `CCCCc1ccc(-c2nc(C)c(/C(C)=N/NC(=N)N)s2)cc1`: in data set [1], the EC50 came out at 25 µM. Besides, the “fractional inhibitory concentration index (FICI)” value with Enterococcus faecalis [2] is reported as 2. Further, the outcome in the data set on Enterococcus faecium was inactive. Further, the inhibition result in the data set on Enterococcus faecalis [3] was “Active”. In addition, the figures for the MIC with Klebsiella pneumoniae [4] and with Klebsiella pneumoniae [5] were 16 µg/mL (≈ 48.6 µM) and 1 µg/mL, respectively. In addition, in the data set with Escherichia coli, the result was Active. Also, the IC50 in data set [6] was 19 µM. The Activity result in the data set on Caenorhabditis elegans is on record as “Non-Toxic”.
